Test results taken from ChEMBL document CHEMBL2380202, “Identification of substituted 2-thio-6-oxo-1,6-dihydropyrimidines as inhibitors of human lactate dehydrogenase” (Bioorg Med Chem Lett, 2013).
≈ marks a conversion by molar mass, not a printed value. Calls of active or inactive are those of the source. The calls are words filed in the database; no cut-off is given here.

What was measured:
[1] = molecular target: L-lactate dehydrogenase B chain (Homo sapiens, UniProt P07195); assay: Inhibition of human recombinant carboxy-terminal his-tagged LDHB (1 to 333) expressed in insect cells using pyruvate as substrate after 10 mins by UV endpoint analysis
[2] = molecular target: T1, L-lactate dehydrogenase A chain (Homo sapiens, UniProt P00338); assay: Binding affinity to human recombinant carboxy-terminal avi-tagged LDHA (1 to 331) expressed in Escherichia coli by surface plasmon resonance analysis presence of NADH
In short: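 SPR with NADH present; twofold dilution series of analyte injections; K_D obtained by fitting kinetics or the equilibrium dose response; arithmetic mean of 2 separate runs.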

[3] = molecular target: T1, L-lactate dehydrogenase A chain; assay: Inhibition of human recombinant carboxy-terminal his-tagged LDHA (1 to 331) expressed in Escherichia coli using pyruvate as substrate after 10 mins by UV endpoint analysis
[4] = Clearance in human liver microsomes at 1 uM up to 60 mins; type: ADME, Microsome
In short: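 Human liver microsome stability, single determination (n = 1); in vitro result extrapolated to in vivo clearance, classed stable below 6.2 and labile above 15.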

[5] = molecular target: T2, Malate dehydrogenase, mitochondrial (Homo sapiens, UniProt P40926); assay: Inhibition of human recombinant carboxy-terminal his-tagged MDH-2 (20 to 338) expressed in Escherichia coli using oxaloacetic acid as substrate after 10 mins by UV endpoint analysis
T2 sequence (P40926 whole entry): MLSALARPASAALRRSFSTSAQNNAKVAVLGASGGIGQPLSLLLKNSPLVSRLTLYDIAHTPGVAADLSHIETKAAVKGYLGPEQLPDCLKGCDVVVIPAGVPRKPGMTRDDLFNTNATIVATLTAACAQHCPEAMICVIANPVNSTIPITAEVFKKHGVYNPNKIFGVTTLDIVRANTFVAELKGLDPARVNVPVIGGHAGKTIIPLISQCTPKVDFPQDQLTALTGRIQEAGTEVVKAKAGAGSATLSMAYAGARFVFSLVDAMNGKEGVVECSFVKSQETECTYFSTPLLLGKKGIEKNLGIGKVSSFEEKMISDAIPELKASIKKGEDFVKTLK
In short: (§1)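 Biochemical enzyme inhibition; reported as the arithmetic mean of 2 separate runs (n = 2).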

[6] = molecular target: T3, Malate dehydrogenase, cytoplasmic (Homo sapiens, UniProt P40925); assay: Inhibition of human recombinant carboxy-terminal his-tagged MDH-1 (3 to 334) expressed in Escherichia coli using oxaloacetic acid as substrate after 10 mins by UV endpoint analysis; in short: as §1
T3 sequence (P40925 whole entry): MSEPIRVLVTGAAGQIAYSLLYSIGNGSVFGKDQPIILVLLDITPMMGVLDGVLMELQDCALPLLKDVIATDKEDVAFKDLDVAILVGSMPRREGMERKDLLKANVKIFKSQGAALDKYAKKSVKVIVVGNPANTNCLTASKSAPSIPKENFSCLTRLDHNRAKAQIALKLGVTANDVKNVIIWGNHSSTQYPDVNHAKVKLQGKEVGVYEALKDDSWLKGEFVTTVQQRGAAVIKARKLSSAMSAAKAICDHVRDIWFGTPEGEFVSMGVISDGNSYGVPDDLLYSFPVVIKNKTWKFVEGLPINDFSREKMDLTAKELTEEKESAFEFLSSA

[7] = molecular target: T1, L-lactate dehydrogenase A chain; assay: Binding affinity to human recombinant carboxy-terminal avi-tagged LDHA (1 to 331) expressed in Escherichia coli by surface plasmon resonance analysis absence of NADH
In short: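 SPR run without NADH; analyte injected as a twofold dilution series; K_D estimated relative to a control; mean of 2 separate runs.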

[8] = molecular target: T1, L-lactate dehydrogenase A chain; assay: Inhibition of human recombinant carboxy-terminal his-tagged LDHA (1 to 331) expressed in Escherichia coli using pyruvate as substrate after 10 mins by MS endpoint analysis; in short: as §1
[9] = Aqueous solubility of the compound in PBS buffer at pH 7.2 at 100 uM after 24 hrs; type: physicochemical
In short: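 Aqueous solubility estimated from a high-throughput assay; single determination (n = 1).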

[10] = molecular target: L-lactate dehydrogenase (Homo sapiens) (UniProt V9HWB9); assay: Inhibition of LDH in human HCC1954 cells assessed as lactate accumulation up to 50 uM after 6 hrs; type: cell-based

Sequence of L-lactate dehydrogenase B chain (P07195 whole entry): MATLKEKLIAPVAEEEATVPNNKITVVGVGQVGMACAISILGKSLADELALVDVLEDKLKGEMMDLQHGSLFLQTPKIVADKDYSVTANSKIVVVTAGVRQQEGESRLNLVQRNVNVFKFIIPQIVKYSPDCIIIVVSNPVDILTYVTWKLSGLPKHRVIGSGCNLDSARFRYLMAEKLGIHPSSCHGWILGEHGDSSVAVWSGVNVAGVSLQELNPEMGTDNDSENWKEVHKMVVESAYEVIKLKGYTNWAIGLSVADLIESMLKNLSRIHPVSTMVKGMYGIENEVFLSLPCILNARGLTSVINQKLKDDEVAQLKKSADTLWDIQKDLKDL

Row | IC50 [1] | Kd [2] | IC50 [3] | Structure (SMILES) | other results
1 | > 100 µM | 552 µM | 38.6 µM | Cc1ccc(NC(=O)CSc2nc(-c3ccc(Cl)cc3)c(C#N)c(=O)[nH]2)cc1C | 
2 |  | 1210 µM | > 100 µM | CCc1ccccc1NC(=O)CSc1nc(-c2ccc(Cl)cc2)c(C#N)c(=O)[nH]1 | 
3 |  | 1010 µM | > 100 µM | Cc1ccccc1NC(=O)CSc1nc(-c2ccc(Cl)cc2)c(C#N)c(=O)[nH]1 | 
4 |  | 6.1 µM | 8.8 µM | N#Cc1c(-c2ccc(Cl)cc2)nc(SCC(=O)Nc2ccc(S(N)(=O)=O)cc2)[nH]c1=O | CLhep predicted at 1 µM [4]: 5.3 mL/min/kg; IC50 [5]: > 10 µM; IC50 [6]: > 10 µM; Kd [7]: 384 µM; IC50 [8]: 1.9 µM
5 | > 100 µM | 462 µM | 50.2 µM | Cc1c(Cl)cccc1NC(=O)CSc1nc(-c2ccc(Cl)cc2)c(C#N)c(=O)[nH]1 | 
6 | 7.7 µM | 8.9 µM | 7.4 µM | CCC(Sc1nc(-c2cccc(OC)c2)c(C#N)c(=O)[nH]1)C(=O)Nc1ccc(S(N)(=O)=O)cc1 (racemic) | CLhep predicted at 1 µM [4]: 6.9 mL/min/kg
7 |  |  | > 100 µM | CC(Sc1nc(-c2ccccc2)cc(=O)[nH]1)C(=O)Nc1ccc(S(N)(=O)=O)cc1 (racemic) | 
8 |  | 15.4 µM | 12.1 µM | N#Cc1c(-c2ccccc2)nc(SCC(=O)Nc2ccc(S(N)(=O)=O)cc2)[nH]c1=O | 
9 | 33.8 µM |  |  | NC(=O)C(=O)O [OXAMATE] | 
10 |  | 552 µM | 22.6 µM | CC(C)c1ccc(NC(=O)CSc2nc(-c3ccc(Cl)cc3)c(C#N)c(=O)[nH]2)cc1 | 
11 | > 100 µM | 532 µM | > 100 µM | CNS(=O)(=O)c1ccc(NC(=O)CSc2nc(-c3ccc(Cl)cc3)c(C#N)c(=O)[nH]2)cc1 | 
12 | 2.4 µM | 3 µM | 0.65 µM | CCC(Sc1nc(-c2ccc(Cl)cc2)c(C#N)c(=O)[nH]1)C(=O)Nc1ccc(S(N)(=O)=O)cc1 (racemic) | solubility at 24 h, 100 µM [9]: 136 µM (≈ 68.5 µg/mL); CLhep predicted at 1 µM [4]: 2.8 mL/min/kg
13 |  | 38.4 µM | 42.4 µM | COc1cccc(-c2nc(SCC(=O)Nc3ccc(S(N)(=O)=O)cc3)[nH]c(=O)c2C#N)c1 | 
14 |  | 466 µM | 27.6 µM | Cc1ccc(NC(=O)CSc2nc(-c3ccc(Cl)cc3)c(C#N)c(=O)[nH]2)cc1Cl | 
15 | 3.7 µM | 5.1 µM | 0.75 µM | CC(Sc1nc(-c2ccc(Cl)c(Cl)c2)c(C#N)c(=O)[nH]1)C(=O)Nc1ccc(S(N)(=O)=O)cc1 (racemic) | inhibition [10]: inactive; solubility at 24 h, 100 µM [9]: 30 µM (≈ 15.7 µg/mL); CLhep predicted at 1 µM [4]: 2.6 mL/min/kg
16 |  | 1110 µM | > 100 µM | COc1ccccc1NC(=O)CSc1nc(-c2ccc(Cl)cc2)c(C#N)c(=O)[nH]1 | 
17 | 2.3 µM | 2.9 µM | 0.71 µM | CC(Sc1nc(-c2ccc(Cl)c(F)c2)c(C#N)c(=O)[nH]1)C(=O)Nc1ccc(S(N)(=O)=O)cc1 (racemic) | inhibition [10]: inactive; solubility at 24 h, 100 µM [9]: 64 µM (≈ 32.5 µg/mL); CLhep predicted at 1 µM [4]: 3.4 mL/min/kg
18 |  | 1060 µM | > 100 µM | Cc1cccc(NC(=O)CSc2nc(-c3ccc(Cl)cc3)c(C#N)c(=O)[nH]2)c1C | 
19 | > 100 µM | 386 µM | 55.8 µM | N#Cc1c(-c2ccc(Cl)cc2)nc(SCC(=O)Nc2cccc(Cl)c2)[nH]c1=O | 
20 | > 100 µM | 640 µM | 26.5 µM | COc1ccc(NC(=O)CSc2nc(-c3ccc(Cl)cc3)c(C#N)c(=O)[nH]2)cc1Cl | 
21 | > 100 µM | 314 µM | 46.8 µM | N#Cc1c(-c2ccc(Cl)cc2)nc(SCC(=O)Nc2ccc(F)c(Cl)c2)[nH]c1=O | 
22 | 3 µM | 2.2 µM | 0.48 µM | CC(Sc1nc(-c2ccc(Cl)cc2)c(C#N)c(=O)[nH]1)C(=O)Nc1ccc(S(N)(=O)=O)cc1 (racemic) | inhibition [10]: inactive; solubility at 24 h, 100 µM [9]: 58 µM (≈ 28.4 µg/mL); CLhep predicted at 1 µM [4]: 2.6 mL/min/kg
23 | > 100 µM | 570 µM | 55.7 µM | N#Cc1c(-c2ccc(Cl)cc2)nc(SCC(=O)Nc2ccc(Cl)cc2)[nH]c1=O | 
24 |  |  |  | COc1ccc(CNC(=O)c2cc(=O)c3c(O)cc(OCCc4ccc(NC(=O)C(=O)O)c(OC)c4)cc3o2)cc1 | IC50 [5]: 8.48 µM; IC50 [6]: 6.78 µM
25 |  |  | 12.5 µM | CC(Sc1ncc(C#N)c(=O)[nH]1)C(=O)Nc1ccc(S(N)(=O)=O)cc1 (racemic) | 
